Screening results deposited in PubChem BioAssay by Sanford-Burnham Center for Chemical Genomics.
The list is not random: actives were taken first. Their share in the collection is about 1.6%.
FLuc act counter: affects firefly luciferase, flagging false hits in luciferase stimulation screens. P08659. ATPlite luciferase biochemical, luminescence, 10 min; 0 = ATP-free wells, 1 = DMSO control. activation factor at 10 µM. 200,000 tested, under 10 active;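 active = luciferase activation factor, scaled between plate controls, of at least 2 with compound at 10 µM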
Target sequence (P08659 whole entry, looked up): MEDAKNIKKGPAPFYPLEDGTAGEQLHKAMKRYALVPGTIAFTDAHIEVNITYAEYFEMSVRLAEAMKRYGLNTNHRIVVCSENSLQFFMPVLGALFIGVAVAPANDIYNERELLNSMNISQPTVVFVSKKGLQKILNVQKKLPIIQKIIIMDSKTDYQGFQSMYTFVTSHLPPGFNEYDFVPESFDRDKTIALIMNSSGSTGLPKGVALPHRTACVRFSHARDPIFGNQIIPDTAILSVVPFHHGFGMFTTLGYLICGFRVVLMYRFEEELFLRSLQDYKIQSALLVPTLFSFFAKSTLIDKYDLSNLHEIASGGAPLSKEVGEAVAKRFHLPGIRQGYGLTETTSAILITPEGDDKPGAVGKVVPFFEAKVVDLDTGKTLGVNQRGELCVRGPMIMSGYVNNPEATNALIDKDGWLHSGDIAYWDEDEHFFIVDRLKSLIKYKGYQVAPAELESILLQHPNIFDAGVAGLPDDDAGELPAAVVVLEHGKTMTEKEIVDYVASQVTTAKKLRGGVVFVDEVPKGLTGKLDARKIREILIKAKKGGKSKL
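assay system = Luciferase/luciferin detection reagent, cell-free biochemical luciferase assay | also added = ATP substrate | times = 10 min post-reagent at room temperature | measured by = luminescence from luciferase reaction | measure = luciferase activation, seen as luminescence increase over controls | benchmarks = low control with PBS replacing ATP, high control enzyme plus ATP without compound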
PPC-1+TRAIL kill: PPC-1 cancer cell killing with TRAIL present; PPC-1 cells + TRAIL, ATPLite viability luminescence; cell killing (% activity), % at 4 µM or 5 µM; hit rate 0.41% among 220,000; AID 1443;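 active = cell killing above 50% in the first pass at 4 µM, then a duplicate retest at 5 µM averaging 50% or more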;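 also: plate controls were cells with TRAIL plus DMSO for no effect and medium-only wells lacking cells for full effect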
FLuc inhib CS: counter-screen for luciferase assay inhibitors: firefly luciferase inhibition. P08659. ATPLite firefly luciferase biochemical luminescence, 10 min. inhibition, % at 10 µM. hit rate 1.5% among 200,000;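 active = inhibition above about 50% when tested at 10 µM, limit read from the data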
TRAIL sens C8: sensitizes caspase-8 expressing cells to TRAIL; NB7+C8 cells + TRAIL, ATPlite viability luminescence; inhibition (viability loss, TRAIL sensitization), % at 10 µM; hit rate 1% among 360,000;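 active = compounds causing at least 50% loss of cell viability in the single-dose screen, relative to plate controls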
* marks the source's active call; other numbers are inactive results; nt = no result given.

SMILES	FLuc act counter	PPC-1+TRAIL kill	FLuc inhib CS	TRAIL sens C8
Cc1ccc2nc(/C(C#N)=C\c3ccc([N+](=O)[O-])o3)[nH]c2c1	1	32	-2	81*
O=C(Oc1ccc2ccccc2c1)c1ccco1	0.9	12	10	-2
COC(=O)C1=C(C)N(Cc2ccccc2)C(=NCC(C)C)N[C@H]1c1cccc(C(F)(F)F)c1	nt	nt	nt	56*
O=C(CN1CCc2ccccc2C1)Nc1ccc(Br)cc1	1	8	2	-23
C(=C\c1nc(-c2cccnc2)no1)/c1ccccc1	0.6	nt	41	2
CCCCCc1ccc(OCCCC[n+]2ccccc2)c(CCCCC)c1	1	24	-4	79*
COc1ccccc1NC(=O)Nc1nc(C(C)(C)C)cs1	0.8	21	17	9
O=c1[nH]c(N/N=C/c2ccccc2)nc2ccccc12	0.3	10	67*	37
O=C(Nc1cccc([N+](=O)[O-])c1)c1cc2ccccc2cc1O	nt	28	nt	60*
O=C1C(C=NCc2ccco2)=C(O)c2ccccc21	0.6	7	42	-5
Cc1ccc2nc(NC(=O)c3ccccc3F)sc2c1	nt	nt	nt	58*
CCOC(=O)c1sc(=NC(=O)c2ccccc2)n(C)c1C	0.3	38	68*	14
CCOC(=O)N1CCN(C(=O)CSCC(=O)Nc2nc(-c3ccc(OC)cc3)cs2)CC1	1	12	-2	0
CCCSc1nnc2n(Cc3ccccc3)c(=O)c3c4c(sc3n12)CCC4	1.1	8	-7	nt
CC(=O)NCc1ccc(S(=O)(=O)N2CCN(c3ccccn3)CC2)cc1	nt	nt	nt	-24
CC[C@@]1(O)C(=O)OCc2c1cc1n(c2=O)Cc2cc3c(CN(C)C)c(O)ccc3nc2-1	nt	nt	nt	34
CCN1C(C#N)=C(C#N)N=C(C)CC1(C)C	1.1	28	-9	-6
Cc1cccc(C(=O)O/N=C(\N)c2cccc([N+](=O)[O-])c2)c1	0.1	2	87*	45
CN(Cc1ccccc1)C(=O)c1ccc(Nc2nc(C(N)Cc3ccc(C(F)(F)F)cc3)cs2)nc1 (configuration not stated)	nt	nt	nt	93*
CS(=O)(=O)c1sc(C#N)c2c1C(=O)CC(c1ccccc1)C2 (configuration not stated)	nt	4	nt	73*
Cc1ccc(Nc2nc(-c3ccccc3)cs2)nc1	nt	nt	nt	43
CCOc1ccc(NC(=O)c2ccco2)cc1	0.2	48	76*	55*
COc1cc(NC(=O)c2nccnc2N)cc(C(=O)Nc2cccc(C(F)(F)F)c2)c1	nt	3	nt	6
Cc1[nH]nc2nc(SCC(=O)NCCC3=CCCCC3)n(-c3ccc(Br)cc3)c(=N)c12	nt	nt	nt	80*
O=C(O)COc1ccccc1/C=N/NC(=O)CNC(=O)c1ccc(F)cc1	nt	7	nt	-8
SMILES	FLuc act counter	PPC-1+TRAIL kill	FLuc inhib CS	TRAIL sens C8
O=C(COC(=O)c1ccc([N+](=O)[O-])o1)Nc1ccc(F)cc1	nt	nt	nt	13
Cc1ccc(NC(=O)c2ccc(NS(=O)(=O)/C=C/c3ccccc3)cc2)nc1	nt	nt	nt	4
Cc1ccc(NC(=O)c2ccc(CSc3nnc(C)s3)cc2)cc1	0.4	42	56*	34
NS(=O)(=O)c1ccc(CCNC(=O)c2ccc3nccnc3c2)cc1	nt	nt	nt	-1
COc1ccc(C(CC(=O)c2ccc(C)cc2)Sc2ccccc2N)cc1 (configuration not stated)	nt	nt	nt	9
CC(C(=O)Nc1ccc(C(=O)O)cc1)N1C(=O)c2ccccc2C1=O (configuration not stated)	1	-23	-4	-14
O=C(NC1=NCCS1)c1ccc(-c2ccc(Cl)cc2)o1	0.3	29	66*	43
Cc1ccc2nc(-c3ccc(NC(=O)COC(=O)c4ccc(Br)o4)cc3)sc2c1	0.7	50	32	75*
Cc1ccc(S(=O)(=O)Nc2cccc(-n3cnnn3)c2)cc1	nt	nt	nt	8
O=C1CCC(=O)N1c1ccc(-c2nc3ccccc3s2)cc1	0.1	31	88*	78*
CS(=O)(=O)c1ccc2nc(NC(=O)c3cccc([N+](=O)[O-])c3)sc2c1	nt	nt	nt	62*
COc1ccc(O)c(/C=C(\C#N)C(=O)Nc2cccnc2)c1	0.4	10	63*	-11
Cc1cc(C(=O)N/N=C/c2ccncc2)c(C)o1	nt	1	nt	-5
CC[C@H](C)[C@@H]1OC(=O)[C@@H](C)[C@@H](CC)NC(=O)[C@H](C)N(C)C(=O)C(C)(C)C(=O)C(C)NC(=O)[C@H](Cc2ccccc2)N(C)C(=O)[C@H](C(C)C)N(C)C(=O)CNC(=O)[C@H](CC(C)C)N(C)C(=O)CNC1=O (some centres not stated)	nt	nt	nt	60*
Nc1ccc(-c2nc3ccccc3s2)cn1	nt	nt	nt	24
O=C1c2ccccc2C(=O)N1/N=C/c1ccc(O)c(O)c1	0.3	14	74*	8
Clc1ccc(-c2cc(-c3ccccc3)on2)cc1	nt	nt	nt	18
